Compounds with a hit are over-represented: about 2.2% of the library has one in this group of screens.
NR2E3 ag-1: human photoreceptor-specific nuclear receptor agonism; Q9Y5X4; CHO-S Gal4-NCOR/VP16-NR2E3 two-hybrid, luciferase; 0.35% of 360,000 active; inhibition of corepressor binding, % at 3.98 µM;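 active means inhibition above the mean of all tested compounds plus 3 SD, cut at about 70% in these data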;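 further: 0% = DMSO with NR2E3 transfected cells and 100% = cells lacking NR2E3 construct; higher means lower luciferase signal from less NR2E3 corepressor binding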
FXN GAA850 act: frataxin GAA850 promoter activation | HEK293 lucGAA850 FXN promoter luciferase reporter, 24 h; percent of 10 µM SAHA response | activation, % at 6 µM | 0.56% of 360,000 active;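 active means activation above the average of all compounds screened plus 3 SD, cutoff fixed separately per campaign, cut at about 7.5% in these data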;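 further: 0% = DMSO wells and 100% = 10 µM SAHA wells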
HIV Env fusion: inhibitors of HIV Env-mediated cell fusion. HeLa-JRFL Env/CEM21 cell fusion, luciferase. inhibition, % at 12.3 µM. 1.1% of 360,000 active. AID 651610;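 active means mean replicate inhibition score of at least 50 and every replicate individually at or above 50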;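 further: 0% = plate neutral controls and 100% = maraviroc near 300 nM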
GalR3 antagonist: blocks the human galanin receptor 3; HEK293 GalR3-CNG cAMP membrane potential fluorescence; galR3 body fused to GalR1 C-terminus; inhibition, % at 3 µM; 0.44% of 360,000 active;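 active means inhibition above the screen-wide average plus 3 SD, cut at about 13% in these data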;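 further: forskolin and galanin both at EC90 stimulate the cells; cAMP rise reported by CNG channel membrane potential dye signal; 0% = forskolin plus galanin with DMSO and 100% = forskolin alone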
NR2E3 ag-2: agonists of human nuclear receptor NR2E3; 0.12% of 320,000 active; inhibition of corepressor binding, % at 4.78 µM; Q9Y5X4; GST-NR2E3/biotin-RetCOR TR-FRET, 1536-well;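 active means percent inhibition above the cutoff of mean plus 3 SD of all tested compounds, set per screening campaign, cut at about 20% in these data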;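 further: 0% = DMSO wells and 100% = biotin wells as full block of FRET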
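System: GST-tagged NR2E3 plus biotinylated RetCOR corepressor; Amount: 1.35 nM GST-tagged NR2E3 final; Dosing: single nominal compound dose of 4.8 µM; Schedule: 5 h incubation at 4 °C; Technique: TR-FRET with europium anti-GST and streptavidin-D2, 340 nm excitation; Controls: biotin wells as high control, 0.6% DMSO wells as low control.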
V-ATPase pH: alters yeast V-ATPase proton transport | AID 504577 | S. cerevisiae, pHLuorin cytosolic pH fluorescence | response, % at 10 µM | 0.37% of 350,000 active; in the data active means response mostly above about 7.3%, no sharp cut-off; inactive means mostly below about 5.4%; further: actives read high
NR2E3 ag confirm: NR2E3 (human) agonism, confirmation; shares compounds with NR2E3 ag-2; cell-free NR2E3 corepressor release, TR-FRET, 5 h; AID 2379; 39% of 360 active; activation (reported as inhibition), % at 3.98 µM; in the data active means activation above about 20%
PPARg-NCOR2 ag: counter-screen for NR2E3 agonists: human PPARgamma-NCOR2 interaction agonists; shares compounds with NR2E3 ag-2; TR-FRET PPARg-NCOR2 coregulator interaction, biochemical; inhibition, % at 3.98 µM; 45% of 360 active; in the data active means inhibition above about 20%;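 further: 0% = DMSO vehicle and 100% = wells without protein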
Target sequence (P37231 whole entry, looked up): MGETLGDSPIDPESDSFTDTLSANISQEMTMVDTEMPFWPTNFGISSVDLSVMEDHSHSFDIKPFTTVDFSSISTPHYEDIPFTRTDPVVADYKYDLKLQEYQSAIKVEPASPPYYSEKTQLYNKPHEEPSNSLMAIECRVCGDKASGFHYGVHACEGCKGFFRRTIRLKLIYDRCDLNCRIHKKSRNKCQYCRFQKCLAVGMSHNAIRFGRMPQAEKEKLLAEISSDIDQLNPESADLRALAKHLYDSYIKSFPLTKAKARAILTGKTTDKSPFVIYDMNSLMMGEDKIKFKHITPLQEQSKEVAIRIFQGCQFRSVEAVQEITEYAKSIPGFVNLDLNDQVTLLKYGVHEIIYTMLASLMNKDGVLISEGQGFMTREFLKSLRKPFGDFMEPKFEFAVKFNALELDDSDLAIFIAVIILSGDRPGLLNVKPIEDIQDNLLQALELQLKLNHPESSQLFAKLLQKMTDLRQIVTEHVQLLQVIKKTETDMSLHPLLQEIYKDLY
Target sequence (Q9Y618 whole entry, looked up): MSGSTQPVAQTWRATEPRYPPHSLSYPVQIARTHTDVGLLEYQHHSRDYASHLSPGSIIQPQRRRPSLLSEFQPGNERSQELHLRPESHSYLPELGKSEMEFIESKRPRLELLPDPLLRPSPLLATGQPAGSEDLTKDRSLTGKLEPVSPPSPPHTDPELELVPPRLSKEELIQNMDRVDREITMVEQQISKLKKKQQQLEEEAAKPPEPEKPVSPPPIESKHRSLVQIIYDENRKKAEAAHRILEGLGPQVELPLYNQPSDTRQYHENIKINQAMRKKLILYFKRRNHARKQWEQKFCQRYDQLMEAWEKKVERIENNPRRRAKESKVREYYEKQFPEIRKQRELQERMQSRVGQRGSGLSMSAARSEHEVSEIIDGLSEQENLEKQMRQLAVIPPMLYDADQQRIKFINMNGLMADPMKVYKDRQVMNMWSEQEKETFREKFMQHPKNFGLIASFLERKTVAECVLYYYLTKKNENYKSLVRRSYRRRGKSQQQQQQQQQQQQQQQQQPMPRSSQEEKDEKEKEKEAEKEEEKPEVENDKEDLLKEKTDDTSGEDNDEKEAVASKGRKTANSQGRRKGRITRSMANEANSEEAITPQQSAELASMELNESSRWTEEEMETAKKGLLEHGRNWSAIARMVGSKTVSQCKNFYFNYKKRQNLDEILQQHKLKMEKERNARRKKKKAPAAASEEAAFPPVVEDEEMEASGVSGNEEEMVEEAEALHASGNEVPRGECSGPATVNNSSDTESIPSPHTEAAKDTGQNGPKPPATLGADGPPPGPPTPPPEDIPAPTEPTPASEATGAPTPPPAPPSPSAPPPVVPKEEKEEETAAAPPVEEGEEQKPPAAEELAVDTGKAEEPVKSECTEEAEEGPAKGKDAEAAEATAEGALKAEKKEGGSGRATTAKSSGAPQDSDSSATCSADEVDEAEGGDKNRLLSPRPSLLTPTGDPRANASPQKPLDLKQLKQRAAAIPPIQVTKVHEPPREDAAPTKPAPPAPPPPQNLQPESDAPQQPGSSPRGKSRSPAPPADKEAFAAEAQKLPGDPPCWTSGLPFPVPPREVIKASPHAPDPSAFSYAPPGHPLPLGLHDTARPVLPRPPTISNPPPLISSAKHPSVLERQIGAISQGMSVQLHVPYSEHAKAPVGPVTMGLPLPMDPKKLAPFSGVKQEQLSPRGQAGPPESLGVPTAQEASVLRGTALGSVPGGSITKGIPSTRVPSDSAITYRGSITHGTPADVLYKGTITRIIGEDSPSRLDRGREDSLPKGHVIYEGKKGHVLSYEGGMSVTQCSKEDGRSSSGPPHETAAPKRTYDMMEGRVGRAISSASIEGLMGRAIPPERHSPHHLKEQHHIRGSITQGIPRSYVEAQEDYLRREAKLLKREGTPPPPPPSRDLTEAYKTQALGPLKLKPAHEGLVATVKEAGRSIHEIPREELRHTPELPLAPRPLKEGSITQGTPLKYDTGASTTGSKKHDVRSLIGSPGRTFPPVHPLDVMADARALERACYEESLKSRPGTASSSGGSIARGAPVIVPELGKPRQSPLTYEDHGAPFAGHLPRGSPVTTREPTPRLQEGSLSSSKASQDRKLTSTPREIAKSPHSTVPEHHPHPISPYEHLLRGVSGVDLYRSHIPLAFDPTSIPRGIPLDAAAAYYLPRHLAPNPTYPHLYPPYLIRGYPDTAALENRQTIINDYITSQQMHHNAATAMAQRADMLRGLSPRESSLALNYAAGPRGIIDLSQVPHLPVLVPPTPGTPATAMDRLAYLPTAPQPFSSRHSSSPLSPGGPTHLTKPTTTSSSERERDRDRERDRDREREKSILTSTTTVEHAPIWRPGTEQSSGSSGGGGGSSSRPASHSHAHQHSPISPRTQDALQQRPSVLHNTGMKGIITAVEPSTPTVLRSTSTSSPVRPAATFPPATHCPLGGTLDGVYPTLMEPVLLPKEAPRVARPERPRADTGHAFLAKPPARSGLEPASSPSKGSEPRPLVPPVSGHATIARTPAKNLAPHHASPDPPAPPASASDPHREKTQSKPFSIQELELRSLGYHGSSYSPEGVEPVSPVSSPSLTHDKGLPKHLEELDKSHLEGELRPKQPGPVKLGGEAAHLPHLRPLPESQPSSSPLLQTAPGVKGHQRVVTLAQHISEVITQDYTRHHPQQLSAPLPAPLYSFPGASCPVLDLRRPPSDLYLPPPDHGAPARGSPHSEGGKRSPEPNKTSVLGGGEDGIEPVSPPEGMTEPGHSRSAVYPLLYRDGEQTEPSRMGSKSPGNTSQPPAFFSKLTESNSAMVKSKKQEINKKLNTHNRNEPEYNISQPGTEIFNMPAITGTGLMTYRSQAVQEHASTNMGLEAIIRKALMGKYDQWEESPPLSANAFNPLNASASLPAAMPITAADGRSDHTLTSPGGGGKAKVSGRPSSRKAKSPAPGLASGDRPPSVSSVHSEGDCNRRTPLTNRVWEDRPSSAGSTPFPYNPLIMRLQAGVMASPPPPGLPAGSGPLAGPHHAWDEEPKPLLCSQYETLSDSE
* hit, by the source's call; nt = no result shown; [ ] = dose if it differs, or a comment.

SMILES	NR2E3 ag-1	FXN GAA850 act	HIV Env fusion	GalR3 antagonist	NR2E3 ag-2	V-ATPase pH	NR2E3 ag confirm	PPARg-NCOR2 ag
C[C@H](CO)N1C[C@H](C)[C@H](CN(C)C(=O)CC2CC2)Oc2ncc(C#CC3CC3)cc2C1=O	nt	nt	-7[16.7 µM]	nt	nt	nt	nt	nt
CC(=O)c1sc2nc(SCC(=O)NCCc3ccccc3)[nH]c(=O)c2c1C	10	5	-2	-1	32*	-3	13	20*
Cc1ccc(S(=O)(=O)N2[C@@H](c3ccc(C(C)(C)C)cc3)C(C(=O)O)=CC[C@H]2c2ccc(Cl)c(Cl)c2)cc1	-11	-1	3	-4	nt	1	nt	nt
Cc1noc(C)c1NC(=O)N[C@@H]1CC[C@H](CC(=O)N2CCCCC2)O[C@H]1CO	nt	nt	-24[16.7 µM]	nt	nt	nt	nt	nt
C[C@@H]1CN([C@H](C)CO)C(=O)c2cc(NC(=O)CCN3CCOCC3)ccc2O[C@@H]1CN(C)C(=O)Nc1cccc2ccccc12	nt	nt	6[16.7 µM]	nt	nt	nt	nt	nt
c1ccc(-n2ncc3c2ncn2nc(-c4ccco4)nc32)cc1	-96	4	nt	-8	48*	4	18	59*
Cc1ccc(C2C(C(N)=S)=C(N)OC3=C2C(=O)CC(C)(C)C3)cc1 (stereo not drawn)	-1	4	12	3	26*	0	-1	65*
C[C@@H]1CCCCO[C@H](CN(C)C(=O)Nc2ccc(F)cc2)[C@H](C)CN([C@H](C)CO)C(=O)c2cc(N(C)C)ccc2O1	nt	nt	34[16.7 µM]	nt	nt	nt	nt	nt
Cc1cc(=O)[nH]c(SCc2cccc(Br)c2)n1	24	1	nt	2	2	-1	nt	nt
Cc1ccc(C(=O)C2=C(O)C(=O)N(Cc3ccco3)C2c2cccc(Br)c2)o1 (stereo not drawn)	-32	0	-1	-6	31*	2	16	12
COc1ccccc1NC(=O)N[C@H]1C=C[C@H](CC(=O)NCc2ccc(Cl)c(Cl)c2)O[C@H]1CO	nt	nt	-2[16.7 µM]	nt	nt	nt	nt	nt
O=C(C1=C(O)C(=O)N(CCN2CCOCC2)C1c1cccc(F)c1)c1cc2ccccc2o1 (stereo not drawn)	-13	0	-1	-10	33*	0	20*	25*
COc1cccc(/C=N/NC(=S)NC2CC3CCC2C3)c1OC (stereo not drawn)	-19	1	8	-4	3	2	nt	nt
O=S(=O)(Nc1cc2nc3ccccc3nc2n1Cc1ccccc1)c1ccc(Cl)cc1	-31	-2	nt	7	33*	-1	5	1
COc1cc2sc3cc(NCc4ccc5c(c4)OCO5)ccc3c(=O)c2cc1OC	-111	6	-34	5	nt	1	nt	nt
COc1ccc(Cc2nc3ccc(C(=O)N4C[C@@H](C)O[C@@H](C)C4)cc3o2)cc1OC	-82	1	-21	-8	2	2	nt	nt
CC(C)C1Cc2ccccc2-c2[nH]c(=S)[nH]c(=O)c21 (stereo not drawn)	10	-1	-12	1	20*	-5	21*	26*
COc1cc(/C=C2/C(=O)N(c3ccc([N+](=O)[O-])cc3)N=C2N2CCOCC2)ccc1O	1	-1	-5	-5	29*	5	-5	48*
COc1cc2oc(=O)c(Br)c(C)c2c(OC)c1OC	-11	0	nt	0	20*	0	8	6
CC(=Nc1ccccc1)c1sc2ccccc2c1O	-108	5	nt	0	3	1	nt	nt
Cc1ccc(C2C(C(=O)c3cc4ccccc4o3)=C(O)C(=O)N2CCN2CCOCC2)cc1 (stereo not drawn)	-4	2	-7	-7	20*	0	25*	25*
COc1ccc(C(c2c(C)[nH]n(-c3ccccc3)c2=O)c2c(C)[nH]n(-c3ccccc3)c2=O)cc1OC	-16	1	nt	-11	30*	3	-12	39*
CCC(=O)N[C@H]1CC[C@H](CC(=O)NCCN2CCCCC2)O[C@@H]1CO	nt	nt	1[16.7 µM]	nt	nt	nt	nt	nt
O=C(Nc1ccc(F)cc1F)N1CCCN(c2ccc(C(F)(F)F)cn2)CC1	21	-1	10	-7	0	-3	nt	nt
CC(=O)c1sccc1NC(=O)c1ccccc1C(=O)O	-30	3	-12	-4	34*	0	23*	18
SMILES	NR2E3 ag-1	FXN GAA850 act	HIV Env fusion	GalR3 antagonist	NR2E3 ag-2	V-ATPase pH	NR2E3 ag confirm	PPARg-NCOR2 ag
COc1cc(C2C(C(=O)c3cc4ccccc4o3)=C(O)C(=O)N2c2cc(C)on2)cc(OC)c1OC (stereo not drawn)	-6	0	-3	3	30*	1	35*	34*
COc1ccc(NC(=O)N(C)C[C@@H]2OCCCC[C@H](C)Oc3ccc(NC(=O)c4ccccc4)cc3C(=O)N([C@@H](C)CO)C[C@@H]2C)cc1	nt	nt	-32[16.7 µM]	nt	nt	nt	nt	nt
O=c1oc2cc(O)c(Cl)cc2c2ccccc12	-11	4	-25	1	52*	2	46*	48*
CCc1nc2c(OCc3ccc(F)cc3)cccn2c1N(C)C(=O)c1ccco1	-1	1	-1	-7	nt	nt	nt	nt
Cc1ccc(-c2ccc(CN3C(CC(C)C)C(=O)N(Cc4cn(CC5CCCCC5)nn4)CCS3(=O)=O)cc2)cc1 (stereo not drawn)	-25	0	6	-7	nt	-2	nt	nt
C[C@H]1CN([C@@H](C)CO)C(=O)c2cccc(NS(=O)(=O)c3ccc(Cl)cc3)c2O[C@H]1CN(C)S(C)(=O)=O	nt	nt	21[16.7 µM]	nt	nt	nt	nt	nt
CCc1cc2cc(C(=O)Nc3ccc(C)cc3)sc2s1	1	2	-66	-3	33*	-2	20*	23*
COc1cccc2cc(C(=O)C3=C(O)C(=O)N(CCN4CCOCC4)C3c3cccc(Cl)c3)oc12 (stereo not drawn)	-10	1	18	-3	28*	-2	13	17
COc1ccc(/C=C2\Oc3cc(OCC(N)=O)ccc3C2=O)cc1OC	-21	4	25	-10	-2	-1	nt	nt
COCCNC(=O)c1cc(-c2ccccn2)nc2ccc(S(=O)(=O)N3CCC(C)CC3)cc12	10	0	12	-4	20*	-3	-9	7
